Measured values from ChEMBL document CHEMBL5705890, “Antitumor activity of an allosteric inhibitor of centromere-associated protein-E” (Proc Natl Acad Sci U S A, 2010).

Columns and labels:
Assay type in all cases: functional
[1] = Anticancer activity against human A7 cells assessed as cell growth inhibition measured after 72 hrs by DAPI staining based analysis
Method in brief: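 Cells were seeded and, after 24 h, DNA content was read as T0. Cells were then exposed to varying drug concentrations for a further 72 h (T72). Fixed cells were DAPI-stained and DNA content measured by automated imaging. T72 values were normalized to T0. GI50 is the concentration giving 50% growth inhibition between T0 and Ymax, obtained by curve fitting.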

[2] = system: BT-20; test: Anticancer activity against human BT-20 cells assessed as cell growth inhibition measured after 72 hrs by DAPI staining based analysis
Method in brief: (§1)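 Cells were seeded, and DNA content at 24 h after seeding (T0) was read by imaging of fixed, DAPI-stained cells. Cells were then exposed to a range of drug concentrations for a further 72 h (T72) and DNA content was read again. T72 values were normalized to T0, and GI50 was taken from curve fits as the concentration giving 50% growth inhibition relative to T0 and Ymax.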

[3] = Anticancer activity against human C32TG cells assessed as cell growth inhibition measured after 72 hrs by DAPI staining based analysis; method in brief: as §1
[4] = system: ES-2; test: Anticancer activity against human ES2 cells assessed as cell growth inhibition measured after 72 hrs by DAPI staining based analysis
Method in brief: (§2)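 Cells seeded, DAPI-stained DNA content of fixed cells read by imaging 24 h after seeding (T0), and again after a further 72 h exposure to a range of drug concentrations (T72). T72 values were normalized to T0. Curve fits gave the concentration producing 50% growth inhibition relative to T0 and Ymax (GI50).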

[5] = system: G-401; test: Anticancer activity against human G-401 cells assessed as cell growth inhibition measured after 72 hrs by DAPI staining based analysis; method in brief: as §2
[6] = system: HCC70; test: Anticancer activity against human HCC70 cells assessed as cell growth inhibition measured after 72 hrs by DAPI staining based analysis
[7] = system: HepG2; test: Anticancer activity against human HepG2 cells assessed as cell growth inhibition measured after 72 hrs by DAPI staining based analysis
[8] = system: KATO III stomach cancer cell line; test: Anticancer activity against human KATO III stomach cancer cell line cells assessed as cell growth inhibition measured after 72 hrs by DAPI staining based analysis
[9] = system: MC-CAR; test: Anticancer activity against human MC-CAR cells assessed as cell growth inhibition measured after 72 hrs by DAPI staining based analysis
[10] = system: MCF-10A; test: Anticancer activity against human MCF-10A cells assessed as cell growth inhibition measured after 72 hrs by DAPI staining based analysis
[11] = system: NCI-H157; test: Anticancer activity against human NCI-H157 cells assessed as cell growth inhibition measured after 72 hrs by DAPI staining based analysis
[12] = system: SNU-398; test: Anticancer activity against human SNU-398 cells assessed as cell growth inhibition measured after 72 hrs by DAPI staining based analysis
[13] = Anticancer activity against human A7 cells assessed as cell doubling measured for 72 hrs by DAPI staining based analysis
[14] = Anticancer activity against human BC1 cells assessed as cell doubling measured for 72 hrs by DAPI staining based analysis
[15] = system: C-33-A; test: Anticancer activity against human C-33-A cells assessed as cell doubling measured for 72 hrs by DAPI staining based analysis
[16] = system: CCF-STTG1; test: Anticancer activity against human CCF-STTG1 cells assessed as cell doubling measured for 72 hrs by DAPI staining based analysis
Method in brief: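 Cell-growth inhibition in 384-well plates. DNA content of fixed cells stained with DAPI was read by automated imaging 24 h after seeding (T0) and again after a further 72 h exposure to varying drug concentrations (T72). T72 values were normalized to T0, and curves were fitted to give the concentration causing 50% growth inhibition relative to T0 and Ymax (GI50).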

[17] = system: D283 Med; test: Anticancer activity against human D283 Med cells assessed as cell doubling measured for 72 hrs by DAPI staining based analysis
[18] = system: DoTc2-4510; test: Anticancer activity against human DoTc2-4510 cells assessed as cell doubling measured for 72 hrs by DAPI staining based analysis
[19] = system: HCC1954; test: Anticancer activity against human HCC1954 cells assessed as cell doubling measured for 72 hrs by DAPI staining based analysis
[20] = system: LOX IMVI; test: Anticancer activity against human LOX IMVI cells assessed as cell doubling measured for 72 hrs by DAPI staining based analysis
[21] = system: MDA-MB-435; test: Anticancer activity against human MDA-MB-435 cells assessed as cell doubling measured for 72 hrs by DAPI staining based analysis
[22] = Anticancer activity against human MJ cells assessed as cell doubling measured for 72 hrs by DAPI staining based analysis
[23] = system: NCI-H2170; test: Anticancer activity against human NCI-H2170 cells assessed as cell doubling measured for 72 hrs by DAPI staining based analysis
[24] = system: NCI-H292; test: Anticancer activity against human NCI-H292 cells assessed as cell doubling measured for 72 hrs by DAPI staining based analysis
[25] = system: RL95-2; test: Anticancer activity against human RL95-2 cells assessed as cell doubling measured for 72 hrs by DAPI staining based analysis
[26] = system: RPMI-6666; test: Anticancer activity against human RPMI-6666 cells assessed as cell doubling measured for 72 hrs by DAPI staining based analysis
[27] = system: SF-539; test: Anticancer activity against human SF-539 cells assessed as cell doubling measured for 72 hrs by DAPI staining based analysis
[28] = system: SH-4; test: Anticancer activity against human SH-4 cells assessed as cell doubling measured for 72 hrs by DAPI staining based analysis
[29] = system: SHP77; test: Anticancer activity against human SHP77 cells assessed as cell doubling measured for 72 hrs by DAPI staining based analysis
[30] = system: SiHa; test: Anticancer activity against human SiHa cells assessed as cell doubling measured for 72 hrs by DAPI staining based analysis
[31] = system: ST486; test: Anticancer activity against human ST486 cells assessed as cell doubling measured for 72 hrs by DAPI staining based analysis
[32] = system: SW1990; test: Anticancer activity against human SW1990 cells assessed as cell doubling measured for 72 hrs by DAPI staining based analysis
[33] = Anticancer activity against human SW579 cells assessed as cell doubling measured for 72 hrs by DAPI staining based analysis
[34] = system: UACC-62; test: Anticancer activity against human UACC-62 cells assessed as cell doubling measured for 72 hrs by DAPI staining based analysis
[35] = system: HT-29; test: Antitumor activity against human HT-29 cells in xenograft model assessed as difference between median time to endpoint time of treated versus control group at 62.5 mg/kg
[36] = system: NCI-H460; test: Antitumor activity against human NCI-H460 cells in xenograft model assessed as difference between median time to endpoint time of treated versus control group at 62.5 mg/kg
[37] = system: HCT-116; test: Antitumor activity against human HCT-116 cells in xenograft model assessed as tumor growth delay at 125 mg/kg relative to control
[38] = system: SK-OV-3; test: Antitumor activity against human SK-OV-3 cells in xenograft model assessed as tumor growth delay at 62.5 mg/kg relative to control

CC(C)Oc1ccc(C(=O)N[C@H](CNC(=O)CN(C)C)Cc2ccc(-c3cn4cccc([C@H](C)O)c4n3)cc2)cc1Cl [GSK-923295A]
GI50 [1]: 40 nM
GI50 [2]: 32 nM
GI50 [3]: 28 nM
GI50 [4]: 30 nM
GI50 [5]: 26 nM
GI50 [6]: 24 nM
GI50 [7]: 31 nM
GI50 [8]: 79 nM
GI50 [9]: 86 nM
GI50 [10]: 16 nM
GI50 [11]: 37 nM
GI50 [12]: 27 nM
Activity [13]: 2.17
Activity [14]: 3.65
Activity [15]: 3.13
Activity [16]: 1.2
Activity [17]: 1.27
Activity [18]: 2.17
Activity [19]: 2.04
Activity [20]: 2.32
Activity [21]: 2.96
Activity [22]: 3.39
Activity [23]: 1.69
Activity [24]: 2.2
Activity [25]: 2.48
Activity [26]: 1.99
Activity [27]: 2.08
Activity [28]: 3.12
Activity [29]: 2.04
Activity [30]: 2.36
Activity [31]: 2.46
Activity [32]: 1.88
Activity [33]: 1.41
Activity [34]: 2.12
Time [35]: 2.7 days
Time [36]: 15.4 days
Activity [37]: 37%
Activity [38]: 194%
